According to ChEMBL document CHEMBL5149984, “Discovery of HN37 as a Potent and Chemically Stable Antiepileptic Drug Candidate” (J Med Chem, 2021):
pIC50: −log10 of the molar value.

Key:
Mus musculus [1] = test: Anticonvulsant activity in MES induced Kunming mouse model of seizure at 60 mg/kg, po; format: functional
Method in brief: (§1)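 MES test in male KM mice. Compounds freshly suspended in 0.5% CMC-Na and given by gavage at 20 mL/kg; 160 V stimulus through ear clips. Protection scored as absence of hindlimb tonic extension; time course at 0.25, 0.5, 1 and 2 h, otherwise tested at 1 h. ED50 from dose−response by nonlinear regression; Fisher's exact test versus vehicle.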

CHO = test: Agonist activity at rat KCNQ3 A278T mutant expressed in CHO cells assessed as shift of half voltage of maximal activation at 10 uM by patch clamp method; format: cell-based; details: filed as agonist
Method in brief: (§2)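 Whole-cell patch clamp at room temperature on CHO cells (DMEM/F12, 10% FBS) transiently co-transfected with EGFP and hKCNQ1, rKCNQ2, rKCNQ3 A278T, hKCNQ4 or hKCNQ5; KCNQ2/3 at 1:1 cDNA ratio. Pipette solution 145 mM KCl, 5 mM MgATP, pH 7.3; bath 140 mM NaCl, 5 mM KCl, pH 7.4, under perfusion. V1/2 from Boltzmann fits; I/I0 is current amplitude with versus without compound; n = 4−6.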

[2] = Toxicity in C57BL/6 mouse assessed as sedative effect at 80 mg/kg; format: organism-based; details: in vivo
[3] = target: T1, Potassium voltage-gated channel subfamily KQT member 1 (Homo sapiens, UniProt P51787); test: Agonist activity at human KCNQ1 channel expressed in CHO cells assessed as amplitude change of outward current at 0.1 uM by patch clamp method; format: cell-based; method in brief: as §2
T1 sequence (P51787 whole entry): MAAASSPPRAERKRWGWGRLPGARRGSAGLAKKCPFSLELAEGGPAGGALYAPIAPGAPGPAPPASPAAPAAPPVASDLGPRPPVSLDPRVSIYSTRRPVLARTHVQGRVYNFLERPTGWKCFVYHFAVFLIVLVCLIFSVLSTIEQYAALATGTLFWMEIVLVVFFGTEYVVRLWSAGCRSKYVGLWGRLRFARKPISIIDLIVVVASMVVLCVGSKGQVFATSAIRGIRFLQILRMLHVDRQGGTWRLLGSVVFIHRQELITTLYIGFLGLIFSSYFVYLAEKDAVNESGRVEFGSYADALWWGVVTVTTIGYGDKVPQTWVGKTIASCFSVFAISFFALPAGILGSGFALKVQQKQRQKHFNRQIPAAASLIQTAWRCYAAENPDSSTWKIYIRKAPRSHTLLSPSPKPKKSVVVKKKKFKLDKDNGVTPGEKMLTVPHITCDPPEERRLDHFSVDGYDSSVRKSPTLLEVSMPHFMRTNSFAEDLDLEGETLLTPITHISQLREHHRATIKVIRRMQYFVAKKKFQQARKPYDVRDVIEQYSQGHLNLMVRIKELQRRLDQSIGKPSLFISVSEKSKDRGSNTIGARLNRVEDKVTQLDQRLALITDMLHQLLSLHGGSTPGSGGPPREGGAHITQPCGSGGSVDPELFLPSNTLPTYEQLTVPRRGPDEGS

CYP2C19 = CYP2C19 (Homo sapiens, UniProt P33261); test: Inhibition of human liver microsome CYP2C19 at 0.10 to 50 uM preincubated with NADPH for 0.5 hrs followed by substrate addition by LC-MS/MS method relative to control; format: ADME; details: liver microsomes, dose 0.1-50 µM
Chain of CYP2C19 (P33261 whole entry): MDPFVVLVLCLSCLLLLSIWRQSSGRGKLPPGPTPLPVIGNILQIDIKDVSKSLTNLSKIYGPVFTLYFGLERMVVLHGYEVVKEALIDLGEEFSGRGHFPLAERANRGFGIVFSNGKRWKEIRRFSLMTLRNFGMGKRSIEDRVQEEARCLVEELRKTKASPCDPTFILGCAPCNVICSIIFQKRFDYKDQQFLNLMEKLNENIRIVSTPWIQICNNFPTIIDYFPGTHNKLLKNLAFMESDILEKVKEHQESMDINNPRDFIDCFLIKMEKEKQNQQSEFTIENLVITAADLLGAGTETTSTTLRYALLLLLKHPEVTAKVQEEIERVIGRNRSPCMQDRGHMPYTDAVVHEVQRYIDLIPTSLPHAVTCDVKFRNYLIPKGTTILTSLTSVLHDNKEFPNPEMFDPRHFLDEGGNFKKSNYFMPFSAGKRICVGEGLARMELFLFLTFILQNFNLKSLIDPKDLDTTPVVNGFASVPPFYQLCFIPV

[4] = target: T2, Potassium voltage-gated channel subfamily KQT member 4 (Homo sapiens) (UniProt P56696); test: Agonist activity at human KCNQ4 channel expressed in CHO cells assessed as shift of half voltage of maximal activation at 0.1 uM by patch clamp method; format: cell-based; details: filed as agonist; method in brief: as §2
T2 sequence (whole entry): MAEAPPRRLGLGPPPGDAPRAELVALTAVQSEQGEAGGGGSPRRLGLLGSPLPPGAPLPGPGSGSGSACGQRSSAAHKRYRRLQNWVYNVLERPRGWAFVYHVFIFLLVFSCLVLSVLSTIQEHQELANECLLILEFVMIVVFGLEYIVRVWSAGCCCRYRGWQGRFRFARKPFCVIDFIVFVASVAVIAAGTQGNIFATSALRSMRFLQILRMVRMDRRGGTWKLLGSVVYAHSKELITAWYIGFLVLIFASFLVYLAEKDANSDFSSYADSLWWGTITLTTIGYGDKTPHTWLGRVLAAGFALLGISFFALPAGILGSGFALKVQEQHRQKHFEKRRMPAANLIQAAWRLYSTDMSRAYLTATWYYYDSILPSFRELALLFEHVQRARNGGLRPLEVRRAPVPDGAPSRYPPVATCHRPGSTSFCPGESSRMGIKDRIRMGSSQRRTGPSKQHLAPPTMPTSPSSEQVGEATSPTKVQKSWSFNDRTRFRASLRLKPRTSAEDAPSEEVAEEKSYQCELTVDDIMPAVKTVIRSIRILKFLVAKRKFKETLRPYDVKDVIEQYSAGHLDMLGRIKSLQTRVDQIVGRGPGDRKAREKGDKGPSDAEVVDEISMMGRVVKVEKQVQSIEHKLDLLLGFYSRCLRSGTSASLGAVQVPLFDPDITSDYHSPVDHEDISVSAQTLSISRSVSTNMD

[5] = Ratio of AUC(0 to t) in Kunming mouse brain to plasma at 5 mg/kg, po measured upto 24 hrs by LC-MS/MS method; format: ADME, organism-based; details: brain and plasma
Method in brief: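 Male KM mice (18−24 g) fasted 12 h before and 2 h after dosing, given 5 mg/kg orally in 5% DMSO/5% Tween 80/90% normal saline (n = 3 per time point). Aortic blood taken at 0.25–24 h and whole brain collected. Acetonitrile extraction with internal standard, then LC−MS/MS. Bioavailability calculated against the 2 mg/kg i.v. arm.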

[6] = Tmax in Kunming mouse brain at 5 mg/kg, po measured upto 24 hrs by LC-MS/MS method; format: ADME, organism-based
Method in brief: (§3)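 Male KM mice (18–24 g), fasted 12 h before and 2 h after dosing, n = 3 per time point. Oral dose in 5% DMSO/5% Tween 80/90% saline; i.v. dose is that formulation diluted in saline with 1% Tween 80. Blood sampled 0.25–24 h after oral dosing, 0.083–24 h after i.v.; whole brain taken after oral dosing. Acetonitrile extraction with internal standard, LC-MS/MS.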

[7] = Volume of distribution at steady state in Kunming mouse plasma at 2 mg/kg, iv measured upto 24 hrs by LC-MS/MS method; format: ADME, organism-based; details: in vivo; method in brief: as §3
Mus musculus [8] = test: Anticonvulsant activity in MES induced Kunming mouse model of seizure at 3 mg/kg, po after 1 hr; format: functional; method in brief: as §1
Cytochrome P450 1A2 = Cytochrome P450 1A2 (Homo sapiens, UniProt P05177); test: Time dependent inhibition of human liver microsome CYP1A2 preincubated for 0.5 hrs in absence of NADPH followed by substrate addition by LC-MS/MS method; format: ADME, microsomes
Chain of Cytochrome P450 1A2 (P05177 whole entry): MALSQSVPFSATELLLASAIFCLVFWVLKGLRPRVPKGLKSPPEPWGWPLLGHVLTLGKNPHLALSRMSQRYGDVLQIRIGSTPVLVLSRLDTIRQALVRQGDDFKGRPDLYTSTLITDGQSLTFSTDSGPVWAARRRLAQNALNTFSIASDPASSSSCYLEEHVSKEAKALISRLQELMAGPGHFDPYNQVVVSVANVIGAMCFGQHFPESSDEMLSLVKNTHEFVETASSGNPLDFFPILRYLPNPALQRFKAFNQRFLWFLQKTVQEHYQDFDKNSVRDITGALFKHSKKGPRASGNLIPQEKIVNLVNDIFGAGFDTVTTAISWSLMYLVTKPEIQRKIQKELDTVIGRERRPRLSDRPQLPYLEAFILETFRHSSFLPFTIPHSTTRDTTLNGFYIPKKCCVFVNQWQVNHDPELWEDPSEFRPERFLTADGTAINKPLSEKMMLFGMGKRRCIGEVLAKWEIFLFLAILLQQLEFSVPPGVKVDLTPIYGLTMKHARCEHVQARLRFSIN
Method in brief: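 Human liver microsomes preincubated 0.5 h with 0.10–50 μM test compound, with or without NADPH, then CYP-specific probe substrate added and incubation continued. Metabolite measured by LC-MS/MS; % activity remaining relative to no-compound control; IC50 fitted by Probit model. For CYP3A4, midazolam 1′-hydroxylation and testosterone 6β-hydroxylation were read separately.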

SMILES | Activity (Mus musculus [1]) | Activity (CHO) | Activity [2] | Activity [3] | inhibition at 0.5 h, up to 50 µM (CYP2C19) | Activity [4] | Kp at 24 h [5] | Tmax [6] | Vdss [7] | Activity (Mus musculus [8]) | pIC50 (Cytochrome P450 1A2)
CCOC(=O)Nc1ccc(NCc2ccc(F)cc2)cc1N [EZOGABINE] | 62.5% | -46.8 mV | Toxic | – | – | – | – | – | – | – | –
C#CCN(Cc1ccc(F)cc1)c1cc(C)c(NC(=O)OC)c(C)c1 | – | – | – | 0.99 | < 25% | -56.6 mV | 2.23 | 15 min | 2.89 L/kg | 62.5% | 3.85
